PKA kinase inh: inhibitors of human protein kinase A; P17612; PKA Kemptide phosphorylation, Kinase-Glo ATP luminescence; inhibition, % at 6 µM; hit rate 0.1% among 65,000; AID 524;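 active means inhibition above the screen-wide mean inhibition plus 3 SD, cut at about 21% in these data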
RORa activator: activates the human nuclear receptor RORA. P35398. CHO-K1 Gal4-RORA LBD luciferase reporter, luminescence; percent increase over mock-subtracted basal signal. activation, % at 10 µM. hit rate 1.5% among 65,000. AID 560;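 active means activation above the mean of all tested compounds plus 3 SD, cut at about 49% in these data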
SF-1 act: activates the human nuclear receptor SF-1. Q13285. CHO-K1 Gal4-SF-1 LBD luciferase reporter; % increase over DMSO SF-1-specific signal. activation, % at 10 µM. hit rate 1.9% among 65,000. AID 522;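 active means activation above the mean activation of all tested compounds plus 3 SD, cut at about 50% in these data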
Target sequence (Q13285 whole entry, looked up, the tested form may be a part): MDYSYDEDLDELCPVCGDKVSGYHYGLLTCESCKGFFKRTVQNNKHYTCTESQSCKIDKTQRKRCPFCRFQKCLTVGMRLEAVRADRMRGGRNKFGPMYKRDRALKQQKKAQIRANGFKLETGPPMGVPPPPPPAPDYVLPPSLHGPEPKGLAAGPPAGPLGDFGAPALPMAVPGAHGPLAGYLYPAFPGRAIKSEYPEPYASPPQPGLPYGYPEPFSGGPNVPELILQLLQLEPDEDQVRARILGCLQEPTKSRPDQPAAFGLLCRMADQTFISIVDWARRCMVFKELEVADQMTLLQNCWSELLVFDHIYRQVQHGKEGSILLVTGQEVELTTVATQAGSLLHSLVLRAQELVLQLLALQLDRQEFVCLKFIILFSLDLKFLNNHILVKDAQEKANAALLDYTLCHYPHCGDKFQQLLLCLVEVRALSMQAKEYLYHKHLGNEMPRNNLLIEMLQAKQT
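Assay system: CHO-K1 cells co-transfected with Gal4 DBD–human SF-1 LBD, 5xGal4 luciferase reporter; doses: 10 µM only; incubation: 20 h compound exposure at 37 °C after 1 h cell settling; signal: luciferase light emission; evaluation: percent activation versus DMSO; repeats: one test per compound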
JNK3 inh: blocks human JNK3 kinase activity; purified JNK3 kinase activity, HTS; P53779; inhibition, % at 8 µM; hit rate 0.61% among 60,000; AID 746; in the data active means inhibition above about 17%
MT1-MMP txn act: activates MT1-MMP transcription. hit rate 0.16% among 86,000. HT1080 MT1-MMP promoter luciferase reporter, luminescence, overnight; stronger effect = higher value. activation factor at 10 µM. AID 750;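 active means activation factor of at least 2 for MT1-MMP transcription at 10 µM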
ROCK2 blocker: ROCK2 (human) kinase inhibition | inhibition, % at 6 µM | AID 604 | hit rate 0.35% among 60,000 | purified ROCK2, Kinase-Glo ATP depletion luminescence;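 active means inhibition above the screen-wide mean inhibition plus 3 SD, cut at about 18% in these data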
Hits are given with their value. Shown are actives, neighbours in structure and some others; about 2.5% of the full set was active somewhere.

CCOC(=O)c1sc2nc3c(cc2c1N)COC(C)(CC)C3 (stereo not given) was read as MT1-MMP txn act inactive.
For COc1ccc(-c2cc(C(=O)N3CCN(Cc4ccccc4)CC3)no2)cc1OC the results were PKA kinase inh inactive, RORa activator inactive, SF-1 act inactive, JNK3 inh inactive, MT1-MMP txn act inactive and ROCK2 blocker inactive.
For CN1CCN(S(=O)(=O)c2ccc(Br)s2)CC1 the results were PKA kinase inh inactive, RORa activator 63, SF-1 act inactive, JNK3 inh inactive, MT1-MMP txn act inactive and ROCK2 blocker inactive.
COc1cccc(NC(=O)Cn2nnc(C(=O)Nc3ccccc3)c2N)c1 was read as PKA kinase inh inactive, RORa activator inactive, SF-1 act inactive and MT1-MMP txn act inactive.
For CCc1ccccc1Nc1ccc(C(=O)O)cc1N the results were PKA kinase inh inactive, RORa activator inactive, SF-1 act 60, JNK3 inh inactive, MT1-MMP txn act inactive and ROCK2 blocker inactive.
`COc1ccccc1C1CC(c2cccs2)=Nc2ccccc2S1` (stereo not given) gave MT1-MMP txn act 2.1.
COc1ccc(-n2ncc3c(NCc4ccco4)ncnc32)cc1 was read as PKA kinase inh inactive, RORa activator 62, SF-1 act 69, JNK3 inh inactive, MT1-MMP txn act inactive and ROCK2 blocker inactive.
`COc1ccc(NC(=O)NCc2ccccn2)cc1OC` gave PKA kinase inh inactive, RORa activator inactive, SF-1 act inactive, JNK3 inh inactive, MT1-MMP txn act inactive and ROCK2 blocker inactive.
`O=C1CCCN1CCCNc1ncnc2c1cnn2-c1ccc(Cl)cc1` gave PKA kinase inh inactive, RORa activator 69, SF-1 act inactive, JNK3 inh inactive, MT1-MMP txn act inactive and ROCK2 blocker inactive.
Screening Clc1ccc(Cn2ncc3c(NCc4ccco4)ncnc32)c(Cl)c1 returned PKA kinase inh inactive, RORa activator inactive, SF-1 act 62, JNK3 inh inactive, MT1-MMP txn act inactive and ROCK2 blocker inactive.
For CCOc1ccc(C2CC(=O)NC3=C2C(=O)CCC3)cc1 (stereo not given) the results were PKA kinase inh inactive, RORa activator inactive, SF-1 act inactive, JNK3 inh 45, MT1-MMP txn act inactive and ROCK2 blocker inactive.
For N#Cc1c(/N=C/c2ccc(Br)s2)sc2c1CCC2 the results were MT1-MMP txn act 2.
COc1cccc(C(=O)c2sc(NC(C)C)nc2N)c1 was read as PKA kinase inh inactive, RORa activator inactive, SF-1 act inactive, JNK3 inh 17.2, MT1-MMP txn act inactive and ROCK2 blocker inactive.
`Cc1ccc(NCc2nnc(SCC(=O)c3ccc4c(c3)OCCO4)o2)c(C)c1` gave PKA kinase inh inactive, RORa activator inactive, SF-1 act inactive, JNK3 inh inactive, MT1-MMP txn act inactive and ROCK2 blocker inactive.
C=CCSc1n[nH]c(-c2ccc(OCCC)cc2)n1 was read as PKA kinase inh inactive, RORa activator 62, SF-1 act 55, JNK3 inh inactive, MT1-MMP txn act inactive and ROCK2 blocker inactive.
Screening O=C1c2ccccc2-c2c1cccc2C(=O)N1CCCCC1 returned MT1-MMP txn act inactive.
For COc1cc(NC(=O)c2csc3c2CCCC3)ncn1 the results were PKA kinase inh inactive, RORa activator 56.5, SF-1 act inactive, JNK3 inh inactive, MT1-MMP txn act inactive and ROCK2 blocker inactive.
Screening Nc1n[nH]c(-c2ccccc2)n1 returned MT1-MMP txn act inactive.
Screening Cc1cc(-c2cc(N)n(-c3ccccc3)n2)c(C)n1C1CCCC1 returned PKA kinase inh inactive, RORa activator inactive, SF-1 act inactive, JNK3 inh inactive, MT1-MMP txn act 2 and ROCK2 blocker inactive.
Screening CCOC(=O)c1sc(-c2ccccc2)cc1N returned PKA kinase inh inactive, RORa activator 49, SF-1 act 52, JNK3 inh inactive, MT1-MMP txn act inactive and ROCK2 blocker inactive.
Screening O=C(CCSc1nc2ccccc2o1)N1CCOCC1 returned PKA kinase inh inactive, RORa activator inactive, SF-1 act inactive, JNK3 inh inactive, MT1-MMP txn act inactive and ROCK2 blocker inactive.
For COc1ccc(-n2ncc3c(NCc4ccccn4)ncnc32)cc1 the results were PKA kinase inh inactive, RORa activator inactive, SF-1 act 56, JNK3 inh inactive, MT1-MMP txn act inactive and ROCK2 blocker inactive.
For Cc1occc1C(=O)Nc1ccc2c(c1)OCO2 the results were PKA kinase inh inactive, RORa activator inactive, SF-1 act 53.4, JNK3 inh inactive, MT1-MMP txn act inactive and ROCK2 blocker inactive.
For CC1=C(C(=O)OCC(Br)(Br)Br)C(c2cccc3ccccc23)NC(=O)N1CCCC(=O)O (stereo not given) the results were MT1-MMP txn act inactive.
For C=CCn1c(N)c(C(=O)NCC2CCCO2)c2nc3ccccc3nc21 (stereo not given) the results were PKA kinase inh inactive, RORa activator inactive, SF-1 act inactive, JNK3 inh inactive, MT1-MMP txn act inactive and ROCK2 blocker inactive.
Screening CC(=O)N1CC=CC1(C)C(=O)NCc1ccc(C)o1 (stereo not given) returned MT1-MMP txn act inactive.
`CCOc1ccc(-c2nc(C#N)c(NC3CC3)o2)cc1` gave PKA kinase inh inactive, RORa activator 62.8, SF-1 act inactive, JNK3 inh inactive, MT1-MMP txn act inactive and ROCK2 blocker inactive.
O=C(c1n[nH]c2ccccc12)N1CCN(S(=O)(=O)c2ccc3ccccc3c2)CC1 was read as PKA kinase inh inactive, RORa activator inactive, SF-1 act inactive, JNK3 inh inactive, MT1-MMP txn act inactive and ROCK2 blocker inactive.
For CCCC[C@@H]1C[C@H]1C(NC(=O)c1ccccc1)c1ccccc1C(F)(F)F (stereo not given in full) the results were MT1-MMP txn act inactive.
`COC(=O)c1ccc(NC(=O)CN(c2ccc(OC)cc2)S(C)(=O)=O)cc1` gave PKA kinase inh inactive, RORa activator 66.4, SF-1 act 74.8, JNK3 inh inactive, MT1-MMP txn act inactive and ROCK2 blocker inactive.
For CC1(C)Cc2c(C#N)c(NCc3ccco3)nc(-c3ccco3)c2CO1 the results were PKA kinase inh inactive, RORa activator inactive, SF-1 act inactive, JNK3 inh inactive, MT1-MMP txn act inactive and ROCK2 blocker inactive.
For Nc1nc2ccc(C(=O)Nc3ccccc3)cc2s1 the results were PKA kinase inh inactive, RORa activator 62, SF-1 act 90, JNK3 inh inactive, MT1-MMP txn act inactive and ROCK2 blocker inactive.
O=C(CCc1ccccc1)Nc1ccc(Cl)cn1 was read as PKA kinase inh inactive, RORa activator inactive, SF-1 act 60, JNK3 inh inactive, MT1-MMP txn act inactive and ROCK2 blocker inactive.
For C[C@@H](C(=O)Nc1ccc2ccccc2c1)[C@@H]1C[C@@]1(C)[C@@H](NS(=O)(=O)c1ccc(-c2ccccc2)cc1)c1ccccc1 the results were MT1-MMP txn act inactive.
`CCCNS(=O)(=O)c1ccc(NC(=O)c2ccccn2)cc1` gave PKA kinase inh inactive, RORa activator inactive, SF-1 act inactive, JNK3 inh inactive, MT1-MMP txn act inactive and ROCK2 blocker inactive.
Screening O=C(Nc1ccc(F)c(F)c1)c1ccc2c(c1)OCO2 returned PKA kinase inh inactive, RORa activator inactive, SF-1 act 66.2, JNK3 inh inactive, MT1-MMP txn act inactive and ROCK2 blocker inactive.

Compound activity (PubChem)
